Reference: PubChem BioAssay AID2237 (Johns Hopkins Ion Channel Center, 2010)
In all, about 310,000 compounds went through this assay and about 1,500 (0.48%) were called active.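 Rule for the calls: active = B-score above 5 SD of library B-scores, and initial fluorescence ratio not above library mean plus 5 SD; inactive = the rest.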 Shown is part of a subset that was picked to be rich in actives.

Biological target: Short transient receptor potential channel 4 (Mus musculus) (UniProt Q9QUQ5)
Test: activators of mouse TRPC4 channel, primary screen, Fluo4 calcium, HEK293 TRPC4beta/mu-opioid cells (AID 2237);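 for B-score: positive B-score marks a calcium rise read as TRPC4 activation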
Details: Fluo4 calcium fluorescence, at 10 µM; active compounds read high
Summary of the method: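 Assay system: HEK293 cells stably co-expressing mouse TRPC4beta and mu-opioid receptor / Timing: Fluo4 dye loading 45 min at room temperature, 110 s recording / Signal: Fluo4 calcium-sensitive dye fluorescence, kinetic, 1 Hz baseline / Read-out: integrated baseline-normalised fluorescence ratio, converted to per-well B score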

Sequence of Short transient receptor potential channel 4 (Mus musculus) (Q9QUQ5 whole entry, looked up): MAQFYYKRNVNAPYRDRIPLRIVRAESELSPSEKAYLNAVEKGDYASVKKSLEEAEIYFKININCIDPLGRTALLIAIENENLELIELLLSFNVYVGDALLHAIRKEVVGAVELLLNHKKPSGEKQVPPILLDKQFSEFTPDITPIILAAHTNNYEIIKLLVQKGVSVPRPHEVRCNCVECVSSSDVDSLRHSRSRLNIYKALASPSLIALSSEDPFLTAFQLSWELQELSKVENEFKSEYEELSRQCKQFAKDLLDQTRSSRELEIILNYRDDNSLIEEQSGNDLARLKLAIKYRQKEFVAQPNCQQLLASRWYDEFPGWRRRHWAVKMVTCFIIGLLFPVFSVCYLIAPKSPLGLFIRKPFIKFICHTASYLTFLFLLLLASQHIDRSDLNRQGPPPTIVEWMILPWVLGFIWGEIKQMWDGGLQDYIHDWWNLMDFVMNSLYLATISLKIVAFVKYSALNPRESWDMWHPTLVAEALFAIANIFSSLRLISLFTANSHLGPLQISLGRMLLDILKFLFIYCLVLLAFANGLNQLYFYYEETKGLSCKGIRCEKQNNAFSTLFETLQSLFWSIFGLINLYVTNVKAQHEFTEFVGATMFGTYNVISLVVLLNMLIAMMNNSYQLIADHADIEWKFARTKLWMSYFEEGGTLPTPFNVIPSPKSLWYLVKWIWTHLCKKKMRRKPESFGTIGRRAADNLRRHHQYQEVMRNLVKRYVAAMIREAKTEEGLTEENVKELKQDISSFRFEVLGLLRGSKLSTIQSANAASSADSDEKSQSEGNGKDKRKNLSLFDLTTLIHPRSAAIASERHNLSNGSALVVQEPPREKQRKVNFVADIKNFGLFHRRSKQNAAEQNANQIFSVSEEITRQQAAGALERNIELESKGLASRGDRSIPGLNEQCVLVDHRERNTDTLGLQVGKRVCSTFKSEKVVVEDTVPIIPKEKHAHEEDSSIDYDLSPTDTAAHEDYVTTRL

SMILES	B-score
Cc1ccc(CC2CC(=O)N(c3cc(C)ccc3C)C2=O)cc1 (stereo not given)	inactive
CCCOc1ccc(Cc2c(O)nc(N)[nH]c2=O)cc1C	inactive
COn1c(-c2ccc(Cl)cc2Cl)nc2ncccc21	inactive
CS(=O)(=O)N(CC(=O)Nc1ccc(Cl)c(Cl)c1)C1CCCCC1	inactive
CCOc1c2ccc(C(=O)NC3CCCc4ccccc43)cc2nn1CC (stereo not given)	inactive
COc1ccc(OCC(O)CNC(=O)Nc2ccc(Cl)cc2)cc1 (stereo not given)	inactive
C/C=C(\C)C(=O)NCCN1C2=NC[C@H](Cc3ccc(O)cc3)N2C[C@@H]1Cc1ccc(OC)cc1	inactive
CN(CCc1ccccn1)C(=O)c1ccc(OC2CCN(CCc3ccccc3)CC2)cc1	inactive
COc1ccccc1NC(=O)CC(NCCN(C)C)C(=O)O (stereo not given)	inactive
COC(=O)C1CCN(C(=O)NC2CC(=O)N(c3ccc4c(c3)OCCO4)C2)CC1 (stereo not given)	inactive
NC(=O)c1cc2ccccc2o/c1=N/NC(=O)c1cccc(F)c1	inactive
CN(C)CCN(C(=O)CN1C(=O)c2ccccc2C1=O)c1nc2cc3c(cc2s1)OCCO3	inactive
O=C(NCc1ccccc1)C1=C[C@@H](c2ccc(C(F)(F)F)cc2)C[C@@H](OCc2ccc(CO)cc2)O1	inactive
CC(C[N+](C)(C)C)OC(N)=O (stereo not given)	inactive
COC(=O)C1(C)CC1(c1ccccc1)c1ccccc1 (stereo not given)	inactive
O=C(CCc1ccccc1)NNC(=O)COc1ccc(Cl)cc1	inactive
O=C(Nc1ccc(F)c(Cl)c1)C1CCN(S(=O)(=O)c2cccnc2)CC1	inactive
Cc1ccc(OCC(=O)NC(C)c2ccccc2)cc1C (stereo not given)	inactive
CN(C)CCN(C(=O)C1CCCCC1)c1nc2cc3c(cc2s1)OCO3	66 (active)
Cc1cc(C)c(C(=O)CSc2nc(C)cc(=O)[nH]2)c(C)c1	inactive
COc1ccc(N(CC(=O)N2CCCCCC2)S(=O)(=O)c2ccccc2)cc1	inactive
CCc1noc(C)c1C(=O)NNC(=O)c1ccc(F)cc1	inactive
COc1ccc(NC(=O)CN(C)C(=O)c2ccc(COc3ccccc3)o2)cc1	inactive

SMILES	B-score
CCCCC(=O)NNC(=S)NC(=O)C(c1ccccc1)c1ccccc1	152 (active)
CC1CCN(CC(=O)Nc2nccs2)CC1	inactive
CCOC(=O)c1cnn(Cc2ccccc2Cl)c1N	inactive
CCOC(=O)c1ccc(NC(=O)c2c(NCc3ccccc3)[nH]c(=O)[nH]c2=O)cc1	inactive
CC1CN(CCCOc2ccccc2-c2ccccc2)CC(C)O1 (stereo not given)	inactive
COc1cc(OC)c(-n2cc(-c3ccc(Cl)cc3)[nH]c2=O)cc1Cl	63 (active)
CCOc1ccc(NS(=O)(=O)c2ccc(C(=O)NCC(c3ccccc3OC)N3CCCC3)cc2)cc1 (stereo not given)	inactive
CC1(C)CC(CNCCC(c2ccc(F)cc2)c2ccco2)CCO1 (stereo not given)	inactive
O=C(NCc1ccccc1)C1=C[C@H](C2CC2)C[C@H](OCc2ccc(CO)cc2)O1	inactive
Cc1cc(N2CCN(c3ccc(F)cc3)CC2)n2ncnc2n1	inactive
O=C1CCN(C(=O)Nc2ccccc2)N1	inactive
CCOc1ccc(C(=O)NC2CCN(S(=O)(=O)CC)CC2)cc1	inactive
COc1ccc(NC(=O)c2cc([N+](=O)[O-])ccc2NC(=O)CNC2CCCCC2C)c(OC)c1 (stereo not given)	inactive
COc1ccc(C[C@H]2CN3C(=NC[C@H]3C)N2CCNC(=O)CCC2CCCCC2)cc1	78 (active)
COc1cccc(NC(C)=[N+](C)CCNS(=O)(=O)c2ccc(Cl)cc2)c1	inactive
c1ccc(C2CCC(N3CCC(N4CCCCC4)CC3)CC2)cc1 (stereo not given)	123 (active)
COc1cc(C(=O)Nn2c(CC(C)C)nc3ccccc3c2=O)cc(OC)c1OC	inactive
COc1ccc(C)cc1NC(=O)Nc1ccccc1SC	inactive
OCCNCc1cccc(OCc2ccccc2Cl)c1	inactive
CCC(=O)Nc1nnc(S(=O)(=O)N(CC(C)C)c2ccccc2)s1	inactive
N#CC1(NC(=O)COC(=O)CCN=C2NS(=O)(=O)c3ccccc32)CCCCC1	inactive
CCOc1ccc(CC(=O)NC2CCN(Cc3ccccc3)CC2)cc1	inactive
COc1cc(CO)ccc1OCC(=O)Nc1cccc2ccccc12	inactive

SMILES	B-score
CC(=O)Nc1nc2ccccc2n1Cc1ccc(C)cc1	inactive
O=S(=O)(c1ccccc1)N1CCC(c2ccccc2)CC1	inactive
O=C(c1c(F)cccc1F)N1CCN(c2ncc(Br)cn2)CC1	204 (active)
CN(C)CCNC(=O)Cc1ccc([N+](=O)[O-])cc1	inactive
CCCn1c(C2CCCN2c2nc(-c3ccc(OC)cc3)cs2)nc2ccccc21 (stereo not given)	70 (active)
CCN(CC)CCN(C(=O)c1cc(Cl)sc1Cl)c1nc2cc3c(cc2s1)OCO3	inactive
CCOc1ccc(NS(=O)(=O)c2ccc(C(=O)NC3CCN(Cc4ccccc4)CC3)cc2)cc1	49 (active)
CC(c1cccnc1)N(CCN(C)C)C(=O)Nc1ccc(Cl)c(Cl)c1 (stereo not given)	62 (active)
OCCNCCCCOc1ccccc1F	inactive
CCOC(=O)c1cc(C#N)c(N2CCCCC2)nc1-c1ccccc1	inactive
COc1cccc(CNc2nc(C(F)(F)F)nc3ccccc23)c1	inactive
COc1cccc(NC(=O)CN2CCN(CC(=O)Nc3ccccc3Cl)CC2)c1	inactive
c1ccc(C[C@H]2CNCCN2CCC23CC4CC(CC(C4)C2)C3)cc1	inactive
OCCNCCOc1ccc(Cl)c(Cl)c1	70 (active)
O=C(NNC(=O)C(O)c1ccccc1)NC1CCCCC1 (stereo not given)	inactive
CC1CC(C)CN(CCCNC(=O)c2csc3c2CCCCC3)C1 (stereo not given)	97 (active)
CN1CCN(NC(=O)Nc2ccc(Br)cc2)CC1	inactive
CC(C)C(=O)Nc1cccc(NC(=S)NC(=O)C(c2ccccc2)c2ccccc2)c1	inactive
COc1ccc(C(=O)C2CCCN(Cc3cccn3-c3ccccn3)C2)c(C)c1 (stereo not given)	inactive
CCCc1nc2c(C)cc(-c3nc4ccccc4n3C)cc2n1Cc1ccc(-c2ccccc2C(=O)O)cc1	95 (active)
Cc1onc(-c2ccccc2)c1C(=O)Nc1ccccc1C#N	inactive
Cc1cc(C(=O)Nc2ccccc2N2CCOCC2)c2ccccc2n1	inactive
CC(=O)c1ccc(N2CCN(C(=O)CCc3ccccc3)CC2)cc1	inactive

SMILES	B-score
O=C(Nc1ccc2ccccc2c1)/C(=C/c1cccc(Br)c1)NC(=O)c1ccco1	inactive
CCn1cc(-c2cc(C(=O)O)on2)c(C)n1	inactive
Cc1ccc(S(=O)(=O)NCCC(=O)NNC(=O)C2COc3ccccc3O2)cc1 (stereo not given)	inactive
CC(C)N(Cc1ccccc1)C(=O)COC(=O)c1cnccn1	inactive
O=C(NCc1ccccc1Cl)c1csc2c1CCCCC2	inactive
CCOc1ccccc1C1CC(c2ccccc2)Nc2nc(N)nn21 (stereo not given)	inactive
CCOc1ccccc1C1CC(c2ccc(Cl)cc2)Nc2nc(N)nn21 (stereo not given)	116 (active)
CN(C)CCCN(C(=O)c1ccc(S(=O)(=O)N2CCCCCC2)cc1)c1nc2ccc(Br)cc2s1	inactive
COc1cccc2c1CCC(NC(C)=O)C2=O (stereo not given)	inactive
CC(NC(=O)COC(=O)c1ccc(Cl)cc1O)c1ccc(F)cc1 (stereo not given)	inactive
CCC1CCCCN1CCCNC(=O)c1cc2c(Cl)nc3ccccc3c2s1 (stereo not given)	inactive
CN(CCc1cn[nH]c1)C(=O)CC1C(=O)NCCN1Cc1cccc(Oc2ccccc2)c1 (stereo not given)	inactive
COc1ccccc1CCNS(=O)(=O)c1cc2c3c(c1)C(C)C(=O)N3CCC2 (stereo not given)	inactive
CN(C)CCCN(C(=O)c1ccc(S(=O)(=O)N2CCCc3ccccc32)cc1)c1nc2ccc(F)cc2s1	197 (active)
O=C(NCCN1C(=O)S/C(=C\c2cccnc2)C1=O)c1ccc(S(=O)(=O)N2CCCC2)cc1	inactive
CCCc1ccc(OCC(O)CN2CCN(CCO)CC2)cc1 (stereo not given)	inactive
CCN(CC(=O)Nc1ccc(S(=O)(=O)N2CCCC2)cc1)CC(=O)Nc1cccc(OC)c1	inactive
OC(CNCCc1ccc(Cl)cc1Cl)COc1ccccc1 (stereo not given)	44 (active)
COc1ccc(N2C(=O)NC(NS(=O)(=O)c3ccc(Cl)cc3)(C(F)(F)F)C2=O)cc1 (stereo not given)	inactive
Clc1ccc(-c2cc(-c3ccccn3)on2)c(Cl)c1	inactive
CCN(CC)c1ccc(NC(=O)CCc2nnc3ccc(N4CCCCC4)nn23)c(C)c1	inactive
O=c1[nH]c2ccccc2s1	inactive
Cc1nc(/N=C(\N)NC(=O)NC2CCCCC2)nc2ccccc12	90 (active)

SMILES	B-score
Cc1ccc(CN2CCN(c3ccccc3Cl)CC2)o1	inactive
CC(=O)c1ccc(N2CCN(CC(O)c3ccccc3)CC2)cc1 (stereo not given)	63 (active)
Cc1ccc(S(=O)(=O)N(Cc2cc3ccccc3[nH]c2=O)CC2CCCO2)cc1 (stereo not given)	inactive
O=C1CCCc2c1nc(-c1cccc(Cl)c1)n2O	inactive
CCCN(CCC)CCCNC(=O)CNC(=O)c1nn(-c2ccc(OC)cc2)c(=O)c2ccccc12	93 (active)
COC(=O)C1=C(C)N(C)C(=S)NC1c1ccccc1 (stereo not given)	inactive
O=C(NCCc1ccccn1)c1cccnc1Oc1ccc(Cl)cc1	inactive
COc1ccc(CN2CCCC(C(=O)c3ccc(Cl)cc3)C2)cc1Cn1cncn1 (stereo not given)	48 (active)
CC1(C)C2CCC13CS(=O)(=O)NC3C2 (stereo not given)	inactive
CCSc1nc(O)c(C(c2cccc(OC)c2)c2c(O)nc(SCC)[nH]c2=O)c(=O)[nH]1	inactive
COc1ccc(CCN2C(=O)C3CC=C(C)CC3C2=O)cc1OC (stereo not given)	inactive
O=C(CNC(=O)COc1ccccc1)NCCc1ccccn1	inactive
COc1ccc(Br)cc1CN(C)CC(=O)Nc1cc([N+](=O)[O-])ccc1OC	inactive
COC(=O)CC(=O)N1CCN(c2ccc(Cl)c(Cl)c2)CC1	inactive
CCCCn1c(-c2cccc(C)c2)nc2cc3[nH]c(=O)c(C(C)C)nc3cc21	inactive
CC(Oc1ccc2ccccc2c1)C(=O)NNC(=S)NC(=O)c1ccco1 (stereo not given)	65 (active)
O=C(OCCN=C1NS(=O)(=O)c2ccccc21)c1cccc([N+](=O)[O-])c1	inactive
CC(=O)NC1(c2ccc(F)cc2)CCN(C(=O)c2c(F)cccc2F)CC1	inactive
COc1cccc(CN2CCNC(=O)C2CC(=O)N(C)CCc2ccccn2)c1 (stereo not given)	132 (active)
O=C(COc1ccccc1Cl)N1CCCCCCC1	inactive
CC1(C)CC(=O)c2ccc(O)cc2O1	inactive
Cc1cc(C)cc(C(=O)N(CCc2ccccc2)C2=CC3CCC(C2)N3C)c1 (stereo not given)	75 (active)
Cc1onc(-c2ccccc2)c1C(=O)NNC(=S)NC(=O)c1ccc(F)cc1	185 (active)
